Activity calls are given as the source filed them. The rule behind the calls is not given here.

Chain of Beta-3 adrenergic receptor (P13945 whole entry): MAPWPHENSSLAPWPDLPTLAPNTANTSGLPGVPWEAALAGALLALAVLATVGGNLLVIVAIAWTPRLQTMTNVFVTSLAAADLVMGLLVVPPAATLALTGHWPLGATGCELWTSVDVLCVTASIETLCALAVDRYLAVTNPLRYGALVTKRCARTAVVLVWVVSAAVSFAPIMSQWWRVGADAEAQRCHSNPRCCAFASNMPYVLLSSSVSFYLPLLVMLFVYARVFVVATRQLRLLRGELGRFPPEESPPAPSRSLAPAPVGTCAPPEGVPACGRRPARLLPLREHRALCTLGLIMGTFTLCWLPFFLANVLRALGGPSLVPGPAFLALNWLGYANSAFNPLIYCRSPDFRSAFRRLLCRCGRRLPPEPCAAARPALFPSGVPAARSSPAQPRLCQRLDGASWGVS
T1 sequence (P07550 whole entry): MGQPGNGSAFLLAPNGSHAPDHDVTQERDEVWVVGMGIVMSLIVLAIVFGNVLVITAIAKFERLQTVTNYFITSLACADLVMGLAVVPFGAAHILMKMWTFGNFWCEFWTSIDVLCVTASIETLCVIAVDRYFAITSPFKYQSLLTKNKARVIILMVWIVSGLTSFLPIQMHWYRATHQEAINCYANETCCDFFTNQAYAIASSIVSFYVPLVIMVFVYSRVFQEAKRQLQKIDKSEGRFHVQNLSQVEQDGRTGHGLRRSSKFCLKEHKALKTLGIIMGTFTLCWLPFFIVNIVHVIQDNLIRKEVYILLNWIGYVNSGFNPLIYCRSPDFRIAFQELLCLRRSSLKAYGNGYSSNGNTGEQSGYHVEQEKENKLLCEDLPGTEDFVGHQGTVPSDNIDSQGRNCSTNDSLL

One assay has as its target T1, Beta-2 adrenergic receptor (Homo sapiens, UniProt P07550). As to the kind of experiment: Agonist activity at human beta2 receptor in BEAS-2B cells assessed as cAMP accumulation by radioimmunoassay. It counts as functional, cell-based.
As for `COc1ccc(Nc2ccc(CCNC[C@H](O)c3ccc(O)c4[nH]c(=O)ccc34)cc2)cc1-c1ccccc1`, the EC50 was 0.398 nM.

Turning to `COc1ccc(Nc2ccc(CCNC[C@H](O)c3ccc(O)c(NC=O)c3)cc2)cc1-c1ccccc1`, the 50% effective concentration (EC50) was 0.794 nM.

Consider `COc1ccc(Nc2ccc(CCNC[C@H](O)c3ccc(O)c(CO)c3)cc2)cc1-c1ccccc1`, for which the 50% effective concentration (EC50) is 3.98 nM.

For another assay, the target named is T2, Beta-1 adrenergic receptor (Homo sapiens, UniProt P08588). As to the kind of experiment: Agonist activity at human recombinant beta1 receptor assessed as cAMP accumulation by radioimmunoassay and cell based assay.
T2 sequence (P08588 whole entry): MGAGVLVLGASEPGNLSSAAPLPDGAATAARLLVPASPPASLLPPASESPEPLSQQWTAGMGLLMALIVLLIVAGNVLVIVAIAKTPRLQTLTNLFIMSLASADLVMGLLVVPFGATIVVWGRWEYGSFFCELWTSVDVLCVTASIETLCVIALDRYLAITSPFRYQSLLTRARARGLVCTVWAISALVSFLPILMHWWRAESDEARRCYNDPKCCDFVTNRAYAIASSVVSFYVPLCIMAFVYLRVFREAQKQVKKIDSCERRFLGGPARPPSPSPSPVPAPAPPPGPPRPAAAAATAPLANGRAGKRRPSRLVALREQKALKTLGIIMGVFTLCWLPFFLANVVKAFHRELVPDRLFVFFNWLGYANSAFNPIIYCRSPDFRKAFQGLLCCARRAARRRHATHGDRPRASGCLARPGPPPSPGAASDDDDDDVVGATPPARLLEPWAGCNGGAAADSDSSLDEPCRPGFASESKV
Turning to `COc1ccc(Nc2ccc(CCNC[C@H](O)c3ccc(O)c4[nH]c(=O)ccc34)cc2)cc1-c1ccccc1`, the EC50 was 7.94 nM.

Regarding `COc1ccc(Nc2ccc(CCNC[C@H](O)c3ccc(O)c(NC=O)c3)cc2)cc1-c1ccccc1`, the EC50 was 10 nM.

The test system of a further assay is Cavia porcellus. As to the kind of experiment: Inhibition of acetylcholine-induced bronchoconstriction in male guinea pig assessed as pulmonary resistance administered via nebulization for 10 mins measured after 72 hrs by plethysmograph. The assay is classed as functional, organism-based. The gist of the method: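 Guinea pigs dosed by nebulizer, 72 h before measurement. Pulmonary resistance measured in anesthetized, spontaneously breathing animals by head-out plethysmograph. Bronchoconstriction induced by increasing intravenous acetylcholine doses; PD2 is the ACh dose that doubles baseline resistance.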
With `COc1ccc(Nc2ccc(CCNC[C@H](O)c3ccc(O)c4[nH]c(=O)ccc34)cc2)cc1-c1ccccc1`, the inhibition result is “Dose-dependent effect”.

The target of a further assay is T3, Beta-2 adrenergic receptor (Cavia porcellus, UniProt Q8K4Z4). As to the kind of experiment: Agonist activity at beta2 receptor in guinea pig trachea assessed as fast onset of inhibition of electrically stimulated contraction.
T3 sequence (Q8K4Z4 whole entry): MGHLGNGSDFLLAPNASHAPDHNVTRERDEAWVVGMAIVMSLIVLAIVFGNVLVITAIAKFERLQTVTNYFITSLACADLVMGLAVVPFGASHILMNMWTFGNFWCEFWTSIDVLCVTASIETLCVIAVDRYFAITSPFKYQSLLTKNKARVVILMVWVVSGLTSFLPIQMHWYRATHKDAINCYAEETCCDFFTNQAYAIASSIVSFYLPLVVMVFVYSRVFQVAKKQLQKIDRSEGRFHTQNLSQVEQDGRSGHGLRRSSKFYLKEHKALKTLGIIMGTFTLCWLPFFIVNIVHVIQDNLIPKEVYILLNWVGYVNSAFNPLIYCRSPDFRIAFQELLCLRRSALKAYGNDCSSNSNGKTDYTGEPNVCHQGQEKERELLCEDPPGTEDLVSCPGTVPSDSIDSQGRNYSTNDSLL
Consider `O=CNc1cc([C@@H](O)CNCCc2ccc(NC[C@H](O)c3ccccc3)cc2)ccc1O` [MILVETEROL], for which the concentration giving a half-maximal response (EC50) is 0.0501 nM.

The target in the next assay is T3, Beta-2 adrenergic receptor. As to the kind of experiment: Agonist activity at beta2 receptor in guinea pig trachea assessed as slow onset of inhibition of electrically stimulated contraction. The gist of the method: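 Guinea pigs pretreated with 6-hydroxy-dopamine (200 mg/kg i.p.) 24 h before. Opened 5 mm tracheal rings between platinum electrodes in normal-K+ (4.7 mM) Krebs at 37 °C with 10 µM indomethacin, 1 µM choline, 3 µM guanethidine. Field stimulation: 9 V, 10 Hz, 1 ms pulses, 10 s train every 100 s. Resting tension 1 g, 1 h equilibration. Onset is the time to maximum effect at an EC80 concentration; slow is >30 min.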
`COc1ccc(Nc2ccc(CCNC[C@H](O)c3ccc(O)c4[nH]c(=O)ccc34)cc2)cc1-c1ccccc1`: the EC50 was 2 nM.

For `COc1ccc(Nc2ccc(CCNC[C@H](O)c3ccc(O)c(NC=O)c3)cc2)cc1-c1ccccc1`, the EC50 was 12.6 nM.

As for `CCOc1ccc(Nc2ccc(CCNCC(O)c3ccc(O)c(CO)c3)cc2)cc1` (racemic), the half-maximal effective concentration (EC50) is 200 nM.

As to `COc1ccc(Nc2ccc(CCNC[C@H](O)c3ccc(O)c(CO)c3)cc2)cc1-c1ccccc1`, the EC50 is 2 nM.

As to `OCc1cc(C(O)CNCCCCCCOCCCCc2ccccc2)ccc1O` (stereo unspecified) [SALMETEROL], the concentration for a half-maximal effect (EC50) is 31.6 nM.

Another assay is filed under the species Homo sapiens. As to the kind of experiment: Selectivity ratio Ki for beta1 receptor (unknown origin) to Ki for beta2 receptor (unknown origin).
As to `OCc1cc(C(O)CNCCc2ccc(Nc3ccc(F)cc3)cc2)ccc1O` (racemic), the Ratio Ki was found to be 6.5.

Turning to `COc1ccc(Nc2ccc(CCNCC(O)c3ccc(O)c(CO)c3)cc2)cc1-c1ccccc1` (racemic), the Ratio Ki was 319.

`OCc1cc(C(O)CNCCc2ccc(Nc3ccc4c(c3)CCC4)cc2)ccc1O` (racemic): the Ratio Ki amounted to 31.

Consider `COc1cccc(Nc2ccc(CCNCC(O)c3ccc(O)c(CO)c3)cc2)c1` (racemic), for which the Ratio Ki is 17.

Consider `OCc1cc(C(O)CNCCc2ccc(Nc3cccc4ccccc34)cc2)ccc1O` (racemic), for which the Ratio Ki is 5.4.

As for `OCc1cc(C(O)CNCCc2ccc(Nc3ccc4ccccc4c3)cc2)ccc1O` (racemic), the Ratio Ki was determined as 34.

As to `CSc1ccc(Nc2ccc(CCNCC(O)c3ccc(O)c(CO)c3)cc2)cc1` (racemic), the Ratio Ki is 81.

With `O=C(c1ccccc1)C1CCN(c2ccc(CCNCC(O)c3ccc(O)c(CO)c3)cc2)CC1` (racemic), the Ratio Ki came to 3.4.

With `OCc1cc(C(O)CNCCc2ccc(Nc3ccc(-c4ccccc4)cc3)cc2)ccc1O` (racemic), the Ratio Ki turned out to be 36.

For `CCOc1ccc(Nc2ccc(CCNCC(O)c3ccc(O)c(CO)c3)cc2)cc1` (racemic), the Ratio Ki was determined as 178.

On to `O=CNc1cc([C@@H](O)CNCCc2ccc(NC[C@H](O)c3ccccc3)cc2)ccc1O` [MILVETEROL], for which the Ratio Ki worked out at 3030.

For a further assay, the species on record is Homo sapiens. As to the kind of experiment: Selectivity ratio EC50 for human beta2 receptor to EC50 for human beta1 receptor. Summed up: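 cAMP accumulation in whole cells overexpressing cloned human β2- or β1-adrenoceptor, measured by homogeneous radioimmunoassay. Selectivity is the ratio of agonist EC50s, β1 EC50/β2 EC50.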
With `COc1ccc(Nc2ccc(CCNC[C@H](O)c3ccc(O)c4[nH]c(=O)ccc34)cc2)cc1-c1ccccc1`, the Ratio EC50 is 56.

In the case of `COc1ccc(Nc2ccc(CCNC[C@H](O)c3ccc(O)c(NC=O)c3)cc2)cc1-c1ccccc1`, the Ratio EC50 worked out at 75.

Another assay concerns the target Beta-3 adrenergic receptor (Homo sapiens, UniProt P13945). As to the kind of experiment: Agonist activity at human recombinant beta3 receptor assessed as cAMP accumulation by radioimmunoassay and cell based assay.
In the case of `COc1ccc(Nc2ccc(CCNC[C@H](O)c3ccc(O)c4[nH]c(=O)ccc34)cc2)cc1-c1ccccc1`, the EC50 is 12.6 nM.

`COc1ccc(Nc2ccc(CCNC[C@H](O)c3ccc(O)c(NC=O)c3)cc2)cc1-c1ccccc1`: the half-maximal effective concentration (EC50) was 3.16 nM.

As for `OCc1cc(C(O)CNCCCCCCOCCCCc2ccccc2)ccc1O` (stereo unspecified) [SALMETEROL], the concentration for a half-maximal effect (EC50) is 1000 nM.

A further assay deals with Cavia porcellus. Nature of the assay: Inhibition of acetylcholine-induced bronchoconstriction in male guinea pig assessed as pulmonary resistance at 1 -100 ug/ml administered via nebulization for 10 mins measured after 1.5 hrs by plethysmograph. It counts as functional, organism-based.
As to `COc1ccc(Nc2ccc(CCNC[C@H](O)c3ccc(O)c4[nH]c(=O)ccc34)cc2)cc1-c1ccccc1`, the inhibition entry is “Active”.

For a further assay, the species on record is Homo sapiens. As to the kind of experiment: Selectivity ratio EC50 for human beta2 receptor to EC50 for human beta3 receptor. Summed up:
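cAMP accumulation in whole cells overexpressing cloned human β-adrenoceptor subtypes, measured by homogeneous radioimmunoassay (Flashplate). Reported as pEC50. Functional selectivity is the ratio of EC50 values (β3 EC50/β2 EC50 for β3; β1 EC50/β2 EC50 for β1).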
As to `COc1ccc(Nc2ccc(CCNC[C@H](O)c3ccc(O)c4[nH]c(=O)ccc34)cc2)cc1-c1ccccc1`, the Ratio EC50 turned out to be 100.

In the case of `COc1ccc(Nc2ccc(CCNC[C@H](O)c3ccc(O)c(NC=O)c3)cc2)cc1-c1ccccc1`, the Ratio EC50 came to 26.

The next assay addresses T1, Beta-2 adrenergic receptor. As to the kind of experiment: Agonist activity at human recombinant beta2 receptor assessed as cAMP accumulation by radioimmunoassay and cell based assay. It counts as functional.
Turning to `OCc1cc(C(O)CNCCc2ccc(Nc3ccc(F)cc3)cc2)ccc1O` (racemic), the EC50 was 31.6 nM.

Take `COc1ccc(Nc2ccc(CCNCC(O)c3ccc(O)c(CO)c3)cc2)cc1-c1ccccc1` (racemic): the EC50 was 1.26 nM.

Take `OCc1cc(C(O)CNCCc2ccc(Nc3ccc4c(c3)CCC4)cc2)ccc1O` (racemic): the EC50 was 7.94 nM.

`COc1cccc(Nc2ccc(CCNCC(O)c3ccc(O)c(CO)c3)cc2)c1` (racemic): the EC50 is 10 nM.

Take `COc1ccc(Nc2ccc(CCNC[C@H](O)c3ccc(O)c4[nH]c(=O)ccc34)cc2)cc1-c1ccccc1`: the EC50 is 0.126 nM.

On to `OCc1cc(C(O)CNCCc2ccc(Nc3cccc4ccccc34)cc2)ccc1O` (racemic), for which the EC50 is 200 nM.

Take `OCc1cc(C(O)CNCCc2ccc(Nc3ccc4ccccc4c3)cc2)ccc1O` (racemic): the 50% effective concentration (EC50) is 2.51 nM.

On to `CSc1ccc(Nc2ccc(CCNCC(O)c3ccc(O)c(CO)c3)cc2)cc1` (racemic), for which the EC50 was 2.51 nM.

With `O=C(c1ccccc1)C1CCN(c2ccc(CCNCC(O)c3ccc(O)c(CO)c3)cc2)CC1` (racemic), the concentration for a half-maximal effect (EC50) was 1260 nM.

In the case of `OCc1cc(C(O)CNCCc2ccc(Nc3ccc(-c4ccccc4)cc3)cc2)ccc1O` (racemic), the EC50 is 7.94 nM.

For `COc1ccc(Nc2ccc(CCNC[C@H](O)c3ccc(O)c(NC=O)c3)cc2)cc1-c1ccccc1`, the half-maximal effective concentration (EC50) is 0.126 nM.

Regarding `CCOc1ccc(Nc2ccc(CCNCC(O)c3ccc(O)c(CO)c3)cc2)cc1` (racemic), the EC50 is 1.26 nM.

Consider `COc1ccc(Nc2ccc(CCNC[C@H](O)c3ccc(O)c(CO)c3)cc2)cc1-c1ccccc1`, for which the concentration giving a half-maximal response (EC50) was 0.501 nM.

The next assay deals with T2, Beta-1 adrenergic receptor. As to the kind of experiment: Displacement of [3H]dihydroalprenolol from beta1 receptor (unknown origin) by liquid scintillation counting and cell based assay.
Consider `OCc1cc(C(O)CNCCc2ccc(Nc3ccc(F)cc3)cc2)ccc1O` (racemic), for which the Ki is 7940 nM.

Turning to `COc1ccc(Nc2ccc(CCNCC(O)c3ccc(O)c(CO)c3)cc2)cc1-c1ccccc1` (racemic), the Ki was 20000 nM.

Regarding `OCc1cc(C(O)CNCCc2ccc(Nc3ccc4c(c3)CCC4)cc2)ccc1O` (racemic), the affinity, expressed as Ki, was 25100 nM.

For the compound `COc1cccc(Nc2ccc(CCNCC(O)c3ccc(O)c(CO)c3)cc2)c1` (racemic), the inhibitory constant (Ki) is 12600 nM.

The compound `OCc1cc(C(O)CNCCc2ccc(Nc3cccc4ccccc34)cc2)ccc1O` (racemic) showed a Ki of 31600 nM.

Regarding `OCc1cc(C(O)CNCCc2ccc(Nc3ccc4ccccc4c3)cc2)ccc1O` (racemic), the affinity corresponds to a Ki of 12600 nM.

With `CSc1ccc(Nc2ccc(CCNCC(O)c3ccc(O)c(CO)c3)cc2)cc1` (racemic), the Ki is 7940 nM.

Consider `O=C(c1ccccc1)C1CCN(c2ccc(CCNCC(O)c3ccc(O)c(CO)c3)cc2)CC1` (racemic), for which the affinity, expressed as Ki, was 126000 nM.

`OCc1cc(C(O)CNCCc2ccc(Nc3ccc(-c4ccccc4)cc3)cc2)ccc1O` (racemic): the Ki was 12600 nM.

`CCOc1ccc(Nc2ccc(CCNCC(O)c3ccc(O)c(CO)c3)cc2)cc1` (racemic) showed an inhibition constant (Ki) of 31600 nM.

In turn, `O=CNc1cc([C@@H](O)CNCCc2ccc(NC[C@H](O)c3ccccc3)cc2)ccc1O` [MILVETEROL] gave a Ki of 10000 nM.

The target of another assay is T1, Beta-2 adrenergic receptor. As to the kind of experiment: Displacement of [3H]dihydroalprenolol from beta2 receptor (unknown origin) by liquid scintillation counting and cell based assay.
In turn, `OCc1cc(C(O)CNCCc2ccc(Nc3ccc(F)cc3)cc2)ccc1O` (racemic) had an inhibition constant (Ki) of 1260 nM.

Compound `COc1ccc(Nc2ccc(CCNCC(O)c3ccc(O)c(CO)c3)cc2)cc1-c1ccccc1` (racemic) had an inhibition constant (Ki) of 63.1 nM.

Compound `OCc1cc(C(O)CNCCc2ccc(Nc3ccc4c(c3)CCC4)cc2)ccc1O` (racemic) showed a Ki of 794 nM.

In turn, `COc1cccc(Nc2ccc(CCNCC(O)c3ccc(O)c(CO)c3)cc2)c1` (racemic) had an inhibition constant (Ki) of 631 nM.

In turn, `OCc1cc(C(O)CNCCc2ccc(Nc3cccc4ccccc34)cc2)ccc1O` (racemic) gave a Ki of 6310 nM.

As to `OCc1cc(C(O)CNCCc2ccc(Nc3ccc4ccccc4c3)cc2)ccc1O` (racemic), the affinity, expressed as Ki, was 316 nM.

Take `CSc1ccc(Nc2ccc(CCNCC(O)c3ccc(O)c(CO)c3)cc2)cc1` (racemic): the affinity corresponds to a Ki of 79.4 nM.

The compound `O=C(c1ccccc1)C1CCN(c2ccc(CCNCC(O)c3ccc(O)c(CO)c3)cc2)CC1` (racemic) showed a Ki of 39800 nM.

`OCc1cc(C(O)CNCCc2ccc(Nc3ccc(-c4ccccc4)cc3)cc2)ccc1O` (racemic): the Ki is 316 nM.

`CCOc1ccc(Nc2ccc(CCNCC(O)c3ccc(O)c(CO)c3)cc2)cc1` (racemic) gave a Ki of 158 nM.

For `O=CNc1cc([C@@H](O)CNCCc2ccc(NC[C@H](O)c3ccccc3)cc2)ccc1O` [MILVETEROL], the affinity corresponds to a Ki of 3.16 nM.

For the origin of these results see ChEMBL document CHEMBL3286330, “Multivalent design of long-acting β(2)-adrenoceptor agonists incorporating biarylamines” (Bioorg Med Chem Lett, 2014).
